≈ marks a conversion by molar mass, not a printed value.
Tests used:
Klebsiella pneumoniae [1] = assay: Antimicrobial activity against tetracycline-resistant Klebsiella pneumoniae isolate 153 harboring tetA gene by CLSI dilution method; assay type: functional
Escherichia coli [2] = assay: Antimicrobial activity against tetracycline-resistant Escherichia coli isolate 155 harboring tetA gene by CLSI dilution method; assay type: functional
Pseudomonas aeruginosa = assay: Antimicrobial activity against tetracycline-susceptible Pseudomonas aeruginosa isolate 111 by CLSI dilution method; assay type: functional
How it was run: (§1)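 Broth microdilution per CLSI in fresh cation-adjusted Mueller Hinton broth, kept at 4 °C before testing, with defibrinated horse blood added as appropriate. Strains were from ATCC. MIC in µg/mL. Runs were accepted when comparator antibiotics against ATCC quality-control strains fell within recommended ranges.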

Staphylococcus aureus [3] = assay: Antimicrobial activity against methicillin-, tetracycline-resistant Staphylococcus aureus isolate 161 harboring tetM gene by CLSI dilution method; assay type: functional
Staphylococcus aureus [4] = assay: Antimicrobial activity against tetracycline-susceptible Staphylococcus aureus isolate 101 by CLSI dilution method; assay type: functional
Streptococcus pneumoniae [5] = assay: Antimicrobial activity against tetracycline-susceptible Streptococcus pneumoniae isolate 106 by CLSI dilution method; assay type: functional; how it was run: as §1
Staphylococcus aureus [6] = assay: Antimicrobial activity against tetracycline-resistant Staphylococcus aureus isolate 158 harboring tetK gene by CLSI dilution method; assay type: functional
Escherichia coli [7] = assay: Antimicrobial activity against tetracycline-susceptible Escherichia coli isolate 107 by CLSI dilution method; assay type: functional; how it was run: as §1
Streptococcus pneumoniae [8] = assay: Antimicrobial activity against tetracycline-resistant Streptococcus pneumoniae isolate 160 harboring tetM gene by CLSI dilution method; assay type: functional
Enterobacter cloacae = assay: Antimicrobial activity against tetracycline-susceptible Enterobacter cloacae isolate 108 by CLSI dilution method; assay type: functional; how it was run: as §1
Acinetobacter baumannii = assay: Antimicrobial activity against tetracycline-susceptible Acinetobacter baumannii isolate 110 by CLSI dilution method; assay type: functional; how it was run: as §1
Enterococcus faecalis [9] = assay: Antimicrobial activity against tetracycline-resistant Enterococcus faecalis isolate 159 harboring […] gene by CLSI dilution method; assay type: functional
Klebsiella pneumoniae [10] = assay: Antimicrobial activity against tetracycline-susceptible Klebsiella pneumoniae isolate 109 by CLSI dilution method; assay type: functional; how it was run: as §1
Enterococcus faecalis [11] = assay: Antimicrobial activity against tetracycline-susceptible Enterococcus faecalis isolate 103 by CLSI dilution method; assay type: functional; how it was run: as §1
[12] = Apparent volume of distribution in Sprague-Dawley rat at 1 mg/kg, iv administered as single dose measured after 24 to 48 hrs; details: in vivo
[13] = Cmax in Sprague-Dawley rat at 1 mg/kg, iv administered as single dose measured after 24 to 48 hrs; assay type: ADME, organism-based; parameters: dose 1 mg/kg, route intravenous; details: in vivo
How it was run: (§2)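 Sprague-Dawley rats (n = 3) were fasted overnight (minimum 12 h) and given a single dose, iv 1 mg/kg or oral 10 mg/kg, in sterile water. Samples were taken over 24–48 h. PK parameters came from noncompartmental analysis.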

[14] = Elimination half life in Sprague-Dawley rat at 1 mg/kg, iv administered as single dose; assay type: ADME, organism-based; parameters: dose 1 mg/kg, route intravenous; details: in vivo, read-out: beta t1/2 (converted); how it was run: as §2
Staphylococcus aureus [15] = assay: Antimicrobial activity against tetracycline-susceptible Staphylococcus aureus Smith isolate 100 infected in iv dosed mouse systemic infection model assessed as survival of mouse administered 60 mins post infection measured up to 48 hrs; assay type: functional; details: Smith isolate 100, iv, read-out: PD50
How it was run: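 Mouse septicemia model with S. aureus ATCC 13709 mixed with 5% mucin, given intraperitoneally at 2.1×10^6 cfu/mouse. Compound was dosed intravenously 60 min after infection at 0.3–30 mg/kg in sterile water, 6 mice/dose group, with untreated infection controls. Survival was followed over 48 h. PD50 was derived by Probit analysis with 95% CI.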

[16] = AUC (0 to infinity) in Sprague-Dawley rat at 1 mg/kg, iv administered as single dose measured after 24 to 48 hrs; assay type: ADME, organism-based; parameters: time infinity, dose 1 mg/kg, route intravenous; details: plasma; how it was run: as §2
[17] = Clearance in Sprague-Dawley rat at 1 mg/kg, iv administered as single dose measured after 24 to 48 hrs; assay type: ADME, organism-based; parameters: dose 1 mg/kg, route intravenous; details: in vivo; how it was run: as §2
Staphylococcus aureus [18] = assay: Antimicrobial activity against tetracycline-susceptible Staphylococcus aureus Smith isolate 100 by CLSI dilution method; assay type: functional

| SMILES | MIC (Klebsiella pneumoniae [1]) | MIC (Escherichia coli [2]) | MIC (Pseudomonas aeruginosa) | MIC (Staphylococcus aureus [3]) | MIC (Staphylococcus aureus [4]) | MIC (Streptococcus pneumoniae [5]) | MIC (Staphylococcus aureus [6]) | MIC (Escherichia coli [7]) | MIC (Streptococcus pneumoniae [8]) | MIC (Enterobacter cloacae) | MIC (Acinetobacter baumannii) | MIC (Enterococcus faecalis [9]) | MIC (Klebsiella pneumoniae [10]) | MIC (Enterococcus faecalis [11]) | further results |
| --- | --- | --- | --- | --- | --- | --- | --- | --- | --- | --- | --- | --- | --- | --- | --- |
| CN(C)c1ccc2c(O)c3c(cc2c1)C[C@H]1C[C@H]2[C@H](N(C)C)C(O)=C(C(N)=O)C(=O)[C@@]2(O)C(O)=C1C3=O | > 32 µg/mL | > 32 µg/mL | > 32 µg/mL | 4 µg/mL (≈ 7.88 µM) | 2 µg/mL (≈ 3.94 µM) | 16 µg/mL (≈ 31.5 µM) | 2 µg/mL (≈ 3.94 µM) | > 32 µg/mL | 32 µg/mL (≈ 63 µM) | > 32 µg/mL | > 32 µg/mL | 4 µg/mL (≈ 7.88 µM) | > 32 µg/mL | 4 µg/mL (≈ 7.88 µM) | – |
| CN(C)[C@@H]1C(O)=C(C(N)=O)C(=O)[C@@]2(O)C(O)=C3C(=O)c4c(c(F)c5ccc(CN6CCC6)cc5c4O)C[C@H]3C[C@@H]12 | 4 µg/mL (≈ 7.25 µM) | 4 µg/mL (≈ 7.25 µM) | 32 µg/mL (≈ 58 µM) | 1 µg/mL (≈ 1.81 µM) | 0.25 µg/mL (≈ 0.453 µM) | 0.0625 µg/mL (≈ 0.113 µM) | 0.25 µg/mL (≈ 0.453 µM) | 1 µg/mL (≈ 1.81 µM) | 0.125 µg/mL (≈ 0.227 µM) | 2 µg/mL (≈ 3.63 µM) | 0.5 µg/mL (≈ 0.907 µM) | 2 µg/mL (≈ 3.63 µM) | 2 µg/mL (≈ 3.63 µM) | 0.25 µg/mL (≈ 0.453 µM) | Vd [12]: 41.9 L/kg; Cmax [13]: 73 ng/mL; half-life [14]: 8.01 h; ED50 (Staphylococcus aureus [15]): 0.3 mg/kg; AUC(0-inf) [16]: 354 ng·h/mL; clearance [17]: 52.4 mL/min/kg |
| CN(C)[C@@H]1C(O)=C(C(N)=O)C(=O)[C@@]2(O)C(O)=C3C(=O)c4c(c(OCC(O)CO)c5ccc(CN6CCC6)cc5c4O)C[C@H]3C[C@@H]12 (some centres undefined) | > 32 µg/mL | > 32 µg/mL | > 32 µg/mL | > 32 µg/mL | > 32 µg/mL | 4 µg/mL (≈ 6.41 µM) | > 32 µg/mL | > 32 µg/mL | 16 µg/mL (≈ 25.7 µM) | > 32 µg/mL | > 32 µg/mL | > 32 µg/mL | > 32 µg/mL | 32 µg/mL (≈ 51.3 µM) | – |
| CNc1c2c(c(O)c3cc(CN4CCC4)ccc13)C(=O)C1=C(O)[C@]3(O)C(=O)C(C(N)=O)=C(O)[C@@H](N(C)C)[C@@H]3C[C@@H]1C2 | > 32 µg/mL | > 32 µg/mL | > 32 µg/mL | 8 µg/mL (≈ 14.2 µM) | 2 µg/mL (≈ 3.55 µM) | 0.25 µg/mL (≈ 0.444 µM) | 2 µg/mL (≈ 3.55 µM) | 4 µg/mL (≈ 7.11 µM) | 1 µg/mL (≈ 1.78 µM) | 32 µg/mL (≈ 56.9 µM) | > 32 µg/mL | 8 µg/mL (≈ 14.2 µM) | 32 µg/mL (≈ 56.9 µM) | 4 µg/mL (≈ 7.11 µM) | – |
| CN(C)[C@@H]1C(O)=C(C(N)=O)C(=O)[C@@]2(O)C(O)=C3C(=O)c4c(cc5ccc(-c6ccccc6)cc5c4O)C[C@H]3C[C@@H]12 | > 32 µg/mL | > 32 µg/mL | > 32 µg/mL | 8 µg/mL (≈ 14.8 µM) | 2 µg/mL (≈ 3.7 µM) | > 32 µg/mL | 4 µg/mL (≈ 7.4 µM) | > 32 µg/mL | > 32 µg/mL | > 32 µg/mL | > 32 µg/mL | 0.5 µg/mL (≈ 0.925 µM) | > 32 µg/mL | 2 µg/mL (≈ 3.7 µM) | – |
| CN(C)c1ccc(-c2ccc3cc4c(c(O)c3c2)C(=O)C2=C(O)[C@]3(O)C(=O)C(C(N)=O)=C(O)[C@@H](N(C)C)[C@@H]3C[C@@H]2C4)cc1 | > 32 µg/mL | > 32 µg/mL | > 32 µg/mL | > 32 µg/mL | > 32 µg/mL | > 32 µg/mL | 16 µg/mL (≈ 27.4 µM) | > 32 µg/mL | > 32 µg/mL | > 32 µg/mL | > 32 µg/mL | 16 µg/mL (≈ 27.4 µM) | > 32 µg/mL | > 32 µg/mL | – |
| CN(C)c1cc(NC(=O)CNC(C)(C)C)c(O)c2c1C[C@H]1C[C@H]3[C@H](N(C)C)C(O)=C(C(N)=O)C(=O)[C@@]3(O)C(O)=C1C2=O [TIGECYCLINE] | 1 µg/mL (≈ 1.71 µM) | 0.5 µg/mL (≈ 0.854 µM) | 8 µg/mL (≈ 13.7 µM) | 0.125 µg/mL (≈ 0.213 µM) | 0.0625 µg/mL (≈ 0.107 µM) | 0.0156 µg/mL (≈ 0.0266 µM) | 0.0625 µg/mL (≈ 0.107 µM) | 0.0313 µg/mL (≈ 0.0534 µM) | 0.0156 µg/mL (≈ 0.0266 µM) | 0.25 µg/mL (≈ 0.427 µM) | 0.25 µg/mL (≈ 0.427 µM) | 0.0625 µg/mL (≈ 0.107 µM) | 0.125 µg/mL (≈ 0.213 µM) | 0.0313 µg/mL (≈ 0.0534 µM) | Cmax [13]: 428 ng/mL; half-life [14]: 4.6 h; MIC (Staphylococcus aureus [18]): 0.0625 µg/mL (≈ 0.107 µM); ED50 (Staphylococcus aureus [15]): 0.35 mg/kg; AUC(0-inf) [16]: 1050 ng·h/mL |

Reference: ChEMBL document CHEMBL1781932 (J Med Chem, 2011)
